Here are results for 11 molecules from PMC5617735 (Journal of the American Chemical Society, 2017).

In brackets after ≈: the same amount, converted by molar mass. Non-standard residues stand in square brackets, D forms with d. Residues, ends and D or L forms follow the SMILES beside them. ξ: configuration not given here. *: point of attachment. ξI = CCC(C)C(N)C(=O)O; Butyryl = CCCC(=O)*

The subject of test [1] is Staphylococcus aureus Newman. The test can be described thus: Antibacterial assay. The settings on record: read-out: IC50, Staphylococcus aureus Newman. In kind it is cell-based.
For the next test, the system named is E. coli K12. The test can be described thus: Antibacterial assay. It is filed as cell-based. The settings on record: read-out: IC50, E. coli K12.
A further test concerns the target cathepsin B (Homo sapiens, UniProt P07858). The experiment in a line: Cathepsin B inhibition assay. In kind it is biochemical. The settings on record: read-out: Half-maximal inhibitory concentration (IC50), Cathepsin B Inhibition.
Test [2] has as its system Enterococcus faecalis OG1RF. The experiment in a line: Antibacterial assay. It is filed as cell-based. The following applies: read-out: IC50, Enterococcus faecalis OG1RF.
Test [3] deals with Pseudomonas aeruginosa PAO1. The test can be described thus: Antibacterial assay. In kind it is cell-based. The following applies: read-out: IC50, Pseudomonas aeruginosa PAO1.
The test system of another test is Bacillus subtilis 168. The test can be described thus: Antibacterial assay. The settings on record: read-out: IC50, Bacillus subtilis 168. It is filed as cell-based.
A further test relates to Saccharomyces pombe. The experiment in a line: Antifungal assay. In kind it is cell-based. The settings on record: read-out: IC50, Saccharomyces pombe.
Another test concerns Saccharomyces cerevisiae. The test can be described thus: Antifungal assay. In kind it is cell-based. The following applies: read-out: IC50, Saccharomyces cerevisiae.
For test [4], the system named is sur cluster (surA and surC transcripts). The experiment in a line: RT-qPCR of sur cluster expression. The following applies: for induction of surA and surC: wt S. albus, vs DMSO control; for induction of surA and surC / elicitor concentration yielding optimal upregulation of sur: RT-qPCR; for upregulation of surC: at optimal elicitor concentration (~23 μM etoposide, ~30 μM ivermectin), vs DMSO; for elicitor concentration yielding optimal upregulation of sur: dose-response. It is filed as cell-based, Streptomyces albus J1074. The gist of the method: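 Wild-type S. albus J1074 cultures were exposed to the test compound, with DMSO as the negative control. surA and surC mRNA were measured by RT-qPCR and expressed as fold-change versus the DMSO control. For the dose-response, concentrations were multiples of a base level: 1x equals 5.7 μM or 7.6 μM final, depending on the elicitor.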

Test [5] has as its system ΔsurR S. albus secondary metabolite production. The test can be described thus: HPLC-Qtof-MS of sur metabolite production in ΔsurR strain treated with elicitor. The following applies: for increase in the production of surugamide I: HPLC-Qtof-MS; for upregulation of acyl-surugamide A / upregulation of albucyclone A: estimate based on lower limit of detection. It is filed as cell-based, Streptomyces albus J1074.

For the next test, the system named is S. albus. The experiment in a line: Growth inhibition of S. albus by elicitors. In kind it is cell-based, Streptomyces albus J1074.
A further test has as its system surR. The test can be described thus: RT-qPCR of surR expression upon elicitor exposure. In kind it is cell-based, Streptomyces albus J1074. The settings on record: wt S. albus, vs DMSO control. (In qPCR the cycle at which signal appears reflects the starting amount.)
A further test deals with strains tested. The test can be described thus: Antibacterial and antifungal assays. In kind it is cell-based.
A further test has as its system recA and lexA. The test can be described thus: RT-qPCR of SOS response genes recA and lexA. The following applies: S. albus. In kind it is cell-based, Streptomyces albus J1074.

As for `CC[C@@H](C)[C@H]1NC(=O)[C@H](C(C)C)NC(=O)[C@@H](C)NC(=O)[C@H](C(C)C)NC(=O)[C@@H](CC(C)C)NC(=O)[C@@H](Cc2ccccc2)NC(=O)[C@H]([C@@H](C)CC)NC(=O)[C@H](CCCCN)NC1=O` [compound 11, surugamide G] (cyclo(I[dF][dL]V[dA]V[dI]K)), the IC50 (in test [1]; in the test on E. coli K12; at cathepsin B; in test [2]; in test [3]; with Bacillus subtilis 168) was greater than 100 µM in each case. The IC50 in the test on Saccharomyces pombe and in the test on Saccharomyces cerevisiae was greater than 100 µM in each case.

Take `CC[C@@H](C)[C@H]1NC(=O)[C@H](C(C)C)NC(=O)[C@@H](C)NC(=O)[C@H](C(C)C)NC(=O)[C@@H](CC(C)C)NC(=O)[C@@H](Cc2ccccc2)NC(=O)[C@H](C(C)C)NC(=O)[C@H](CCCCN)NC1=O` [compound 12, surugamide H] (cyclo(KV[dF][dL]V[dA]V[dI])): the IC50 at cathepsin B is 12.4 µM.

Regarding `CCCC(=O)NCCCC[C@@H]1NC(=O)C(C(C)CC)NC(=O)C(C(C)CC)NC(=O)[C@@H](C)NC(=O)C(C(C)CC)NC(=O)[C@@H](CC(C)C)NC(=O)[C@@H](Cc2ccccc2)NC(=O)[C@H]([C@@H](C)CC)NC1=O` (stereo partly drawn) [compound 15, acyl-surugamide A] (cyclo(I[dF][dL][ξI][dA][ξI][ξI]K(Butyryl))), the IC50 in test [1] is 27.4 µM; in the test on E. coli K12, greater than 100 µM; on cathepsin B, 43.3 µM; in [2], greater than 100 µM; in test [3] it was greater than 100 µM; in the test with Bacillus subtilis 168, 21.7 µM. Besides, the IC50 with Saccharomyces pombe turned out to be 32.5 µM; with Saccharomyces cerevisiae, 3.5 µM.

For `CC(C)[C@@]1(NC(=O)[C@@H]2C[C@@H]3c4cccc5[nH]cc(c45)C[C@H]3N(C)C2)O[C@@]2(O)[C@@H]3CCCN3C(=O)[C@H](Cc3ccccc3)N2C1=O` [dihydroergocristine], the “induction of surA and surC” value in test [4] was determined as 3 fold.

With `COc1cc([C@@H]2c3cc4c(cc3[C@@H](O[C@@H]3O[C@@H]5CO[C@@H](C)O[C@H]5[C@H](O)[C@H]3O)[C@H]3COC(=O)[C@H]23)OCO4)cc(OC)c1O` [etoposide], in test [4], the “upregulation of surC” value was ~ 10 fold; the “elicitor concentration yielding optimal upregulation of sur” value is given as ~ 23 μM; the “induction of surA and surC” value amounted to 3 fold. Also, in test [5], the “increase in the production of surugamide I” value is on record as greater than 35 fold, the “upregulation of acyl-surugamide A” value is greater than 40 fold and the “upregulation of albucyclone A” value is listed as greater than 50 fold. The IC50 in the test on S. albus (Streptomyces albus, read-out: half-maximal inhibitory concentration (IC50) on S. albus) stood at 10 mg/L (≈ 17 µM). Also, the “down-regulation of surR expression” value in the test with surR is recorded as 2–2.5 fold.

Consider albucyclone A [compound 16], for which the IC50 on cathepsin B is greater than 100 µM.

For the molecule albucyclone F [compound 21], the IC50 (in test [1]; in the test on E. coli K12; on cathepsin B; in test [2]; in test [3]; with Bacillus subtilis 168) was greater than 100 µM each time. The IC50 in the test with Saccharomyces pombe and in the test with Saccharomyces cerevisiae was greater than 100 µM throughout.

Consider albuquinone A [compound 22], for which the IC50 (in test [1]; in the test on E. coli K12; in [2]; in test [3]; in the test with Bacillus subtilis 168; with Saccharomyces pombe) was greater than 100 µM throughout. In addition, the IC50 with Saccharomyces cerevisiae was greater than 100 µM. Also, the “antibiotic activity against the strains tested” value in the test on strains tested is “did not reveal significant antibiotic activity”.

As to ivermectin, in test [4], the “upregulation of surC” value is recorded as 4.5 fold; the “elicitor concentration yielding optimal upregulation of sur” value was ~ 30 μM; the “induction of surA and surC” value was determined as 3 fold. For the same molecule, in test [5], the “increase in the production of surugamide I” value was greater than 35 fold, the “upregulation of acyl-surugamide A” value was greater than 40 fold and the “upregulation of albucyclone A” value is greater than 50 fold. The “inhibition of S. albus growth” value with S. albus (at the concentrations employed) was “did not inhibit S. albus growth”. Further, the “induction of recA and lexA” value with recA and lexA was “no changes”. Further, the “down-regulation of surR expression” value in the test on surR is recorded as 2–2.5 fold.

surugamide I [compound 13]: the IC50 on cathepsin B is 9 µM.

Take surugamide J [compound 14]: the IC50 (in [1]; in the test with E. coli K12; at cathepsin B; in test [2]; in [3]; in the test on Bacillus subtilis 168) was greater than 100 µM in each case. The IC50 with Saccharomyces pombe and in the test with Saccharomyces cerevisiae was greater than 100 µM in each case.
